Common to all, as to type: functional
One assay relates to Pseudomonas aeruginosa. Kind of assay: Antibacterial activity against Pseudomonas aeruginosa at 2 mg/ml after 24 hrs by agar diffusion method. As to conditions: read-out: DIZ. Summed up: (§1)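 Bacteria grown on nutrient agar, incubated 24 h; inhibition zone diameter measured as activity read-out. Three replicate plates per compound. DMSO-only control included for each organism. Ampicillin, chloramphenicol and cloxacillin used at 2 mg/mL as reference drugs.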
For orientation: In agar diffusion tests the substance spreads into inoculated agar from a disc or well.

Another assay has as its system Fusarium solani. Put plainly: Antifungal activity against Fusarium solani at 2 mg/ml after 7 days by agar diffusion method. As to conditions: 168 h, read-out: DIZ. In a few lines:
(§2)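 Fungi tested on potato dextrose agar, incubated seven days; diameter of inhibition zone recorded as activity measure. Three plates per compound as replicates. DMSO without test compound served as control for each organism. Reference drugs (ampicillin, chloramphenicol, cloxacillin) used at 2 mg/mL.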

For assay [1], the system named is Staphylococcus epidermidis. Kind of assay: Antibacterial activity against Staphylococcus epidermidis at 2 mg/ml after 24 hrs by agar diffusion method. As to conditions: read-out: DIZ. In a few lines:
as §1

The subject of a further assay is Alternaria solani. Put plainly: Antifungal activity against Alternaria solani at 2 mg/ml after 7 days by agar diffusion method. As to conditions: 168 h, read-out: DIZ. In a few lines: as §2

As to `Cc1nn(-c2ccccc2)c2c1cnc1c(C(=O)Nc3ccc4c(c3)C(=O)c3ccccc3C4=O)c(Nc3ccccc3)nn12`, the zone of inhibition at 2000 µg/mL in the assay with Pseudomonas aeruginosa was 19 mm; in the assay on Fusarium solani, 14 mm; in assay [1], 17 mm.

For `Nc1n[nH]cc1C(=O)Nc1ccc2c(c1)C(=O)c1ccccc1C2=O`, the zone of inhibition at 2000 µg/mL in the assay on Pseudomonas aeruginosa was determined as 16 mm; in the assay with Alternaria solani it was 17 mm; in the assay on Fusarium solani, 16 mm; in assay [1] it was 22 mm.

Consider `Cc1cc(C)n2nc(Nc3ccccc3)c(C(=O)Nc3ccc4c(c3)C(=O)c3ccccc3C4=O)c2n1`, for which the zone of inhibition at 2000 µg/mL was 17 mm in the assay on Pseudomonas aeruginosa, 14 mm in the assay on Alternaria solani, 13 mm with Fusarium solani and 20 mm in assay [1].

For `Nc1n[nH]c(Nc2ccccc2)c1C(=O)Nc1ccc2c(c1)C(=O)c1ccccc1C2=O`, the zone of inhibition at 2000 µg/mL in the assay on Pseudomonas aeruginosa amounted to 14 mm; in the assay on Alternaria solani, 14 mm; with Fusarium solani, 16 mm; in assay [1] it was 11 mm.

`CN(C)/C=C(\C#N)C(=O)Nc1ccc2c(c1)C(=O)c1ccccc1C2=O`: the zone of inhibition at 2000 µg/mL with Pseudomonas aeruginosa was 14 mm; with Fusarium solani, 12 mm.

Regarding `O=C1c2ccccc2C(=O)c2cc(-n3cnc4n[nH]c(Nc5ccccc5)c4c3=O)ccc21`, the zone of inhibition at 2000 µg/mL in the assay with Pseudomonas aeruginosa is 20 mm; in the assay on Alternaria solani it was 11 mm; in assay [1] it was 15 mm.

`CS/C(Nc1ccccc1)=C(\C#N)C(=O)Nc1ccc2c(c1)C(=O)c1ccccc1C2=O`: the values for the zone of inhibition at 2000 µg/mL (with Pseudomonas aeruginosa; with Alternaria solani; in assay [1]) were 13 mm, 12 mm and 12 mm, respectively.

As to `Cc1cc(C)c2c(n1)nn1c(N)c(C(=O)Nc3ccc4c(c3)C(=O)c3ccccc3C4=O)nnc21`, the zone of inhibition at 2000 µg/mL with Pseudomonas aeruginosa was 21 mm; in the assay with Alternaria solani, 19 mm; in the assay on Fusarium solani, 17 mm; in assay [1], 14 mm.

As to `Cc1ccc(C)n1-c1n[nH]c(Nc2ccccc2)c1C(=O)Nc1ccc2c(c1)C(=O)c1ccccc1C2=O`, the zone of inhibition at 2000 µg/mL came to 16 mm in the assay with Pseudomonas aeruginosa and 19 mm in assay [1].

In the case of `CC1(C)S[C@@H]2[C@H](NC(=O)[C@H](N)c3ccccc3)C(=O)N2[C@H]1C(=O)O` [AMPICILLIN], the zone of inhibition at 2000 µg/mL came to 21 mm with Pseudomonas aeruginosa, 19 mm with Alternaria solani, 17 mm with Fusarium solani and 19 mm in assay [1].

In the case of `Cc1onc(-c2ccccc2Cl)c1C(=O)N[C@@H]1C(=O)N2[C@@H]1SC(C)(C)[C@@H]2C(=O)O` [CLOXACILLIN], the zone of inhibition at 2000 µg/mL was determined as 30 mm in the assay on Pseudomonas aeruginosa, 20 mm in the assay with Alternaria solani, 22 mm in the assay on Fusarium solani and 22 mm in assay [1].

Consider `O=C1c2ccccc2C(=O)c2cc(NC(=O)c3c(Nc4ccccc4)nn4c5c(cnc34)CCc3ccccc3-5)ccc21`, for which the zone of inhibition at 2000 µg/mL in the assay with Pseudomonas aeruginosa was found to be 20 mm; in the assay on Alternaria solani, 22 mm; with Fusarium solani, 14 mm; in assay [1] it was 25 mm.

As for `Cc1cc(C)c2c(N/N=C(/C#N)C(=O)Nc3ccc4c(c3)C(=O)c3ccccc3C4=O)n[nH]c2n1`, the zone of inhibition at 2000 µg/mL was found to be 27 mm in the assay with Pseudomonas aeruginosa, 18 mm with Alternaria solani, 13 mm in the assay on Fusarium solani and 19 mm in assay [1].

`COc1ccc(-c2ccnc3c(C(=O)Nc4ccc5c(c4)C(=O)c4ccccc4C5=O)c(Nc4ccccc4)nn23)cc1`: the zone of inhibition at 2000 µg/mL in the assay on Pseudomonas aeruginosa worked out at 20 mm; in the assay on Alternaria solani, 17 mm; in the assay with Fusarium solani, 15 mm; in assay [1], 21 mm.

For the compound `O=C(N[C@H](CO)[C@H](O)c1ccc([N+](=O)[O-])cc1)C(Cl)Cl` [CHLORAMPHENICOL], the zone of inhibition at 2000 µg/mL turned out to be 24 mm in the assay with Pseudomonas aeruginosa, 18 mm in the assay on Alternaria solani, 17 mm in the assay on Fusarium solani and 27 mm in assay [1].

Turning to `Cc1c(N/C(Nc2ccccc2)=C(\C#N)C(=O)Nc2ccc3c(c2)C(=O)c2ccccc2C3=O)c(=O)n(-c2ccccc2)n1C`, the zone of inhibition at 2000 µg/mL stood at 22 mm with Pseudomonas aeruginosa, 21 mm in the assay with Alternaria solani, 16 mm in the assay with Fusarium solani and 24 mm in assay [1].

The values are drawn from ChEMBL document CHEMBL1157857, “Synthesis and antimicrobial of new anthraquinone derivatives incorporating pyrazole moiety” (2010).
